Screening results deposited in PubChem BioAssay by Johns Hopkins Ion Channel Center.
hERG rescue – hERG rescue from dofetilide block, primary screen, cell-based, CHO-hERG, FluxOR thallium flux, dofetilide IC70; actives 0.51% (n = 310,000); activation (rescue from dofetilide block), less the hit threshold, % at 10 µM; dofetilide IC70 present; AID 1511, 2009;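 active means activation above the mean of controls blocked by dofetilide plus 5 SD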;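 further: thallium influx through hERG after potassium depolarization seen as dye fluorescence rise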
KCNQ1 act – potentiators or activators of KCNQ1 channel, primary screen, cell-based, thallium flux, high-throughput; Potassium voltage-gated channel subfamily KQT member 1 (Homo sapiens), P51787; CHO-K1 KCNQ1, thallium flux FluxOR fluorescence; active compounds read high; B-score at 10 µM; actives 0.35% (n = 310,000); AID 2648, 2010;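 active means fluorescence ratio B-score, a plate-corrected score, at least three library SD, with initial intensity B-score within 5 SD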
Target sequence (P51787 whole entry, looked up): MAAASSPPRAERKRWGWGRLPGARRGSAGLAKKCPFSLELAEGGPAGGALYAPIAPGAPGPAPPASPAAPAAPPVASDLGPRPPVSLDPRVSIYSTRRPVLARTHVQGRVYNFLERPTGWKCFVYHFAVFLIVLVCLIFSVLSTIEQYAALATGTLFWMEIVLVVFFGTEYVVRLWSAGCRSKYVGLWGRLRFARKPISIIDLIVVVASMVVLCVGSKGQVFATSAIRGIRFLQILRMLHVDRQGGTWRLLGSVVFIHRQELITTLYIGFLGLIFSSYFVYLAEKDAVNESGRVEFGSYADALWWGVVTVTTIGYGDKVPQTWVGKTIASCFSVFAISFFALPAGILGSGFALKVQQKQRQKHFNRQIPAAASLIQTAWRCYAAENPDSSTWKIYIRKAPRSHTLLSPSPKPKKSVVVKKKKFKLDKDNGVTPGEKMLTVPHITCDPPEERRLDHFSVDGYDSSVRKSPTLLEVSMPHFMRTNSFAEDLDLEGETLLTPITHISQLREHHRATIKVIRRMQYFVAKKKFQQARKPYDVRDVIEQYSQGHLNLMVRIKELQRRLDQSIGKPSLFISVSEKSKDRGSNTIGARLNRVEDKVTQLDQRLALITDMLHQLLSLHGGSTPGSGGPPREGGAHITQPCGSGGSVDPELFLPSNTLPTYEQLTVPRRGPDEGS
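System: CHO-K1 cells stably expressing KCNQ1 / Medium: assay buffer for compound exposure, DMSO matched across wells / Reagent: thallium- and potassium-containing depolarizing buffer / Compound: one concentration, matched DMSO / Incubation: 20 min compound pretreatment at room temperature / Measured by: kinetic FluxOR fluorescence, 10 s baseline plus 110 s post-stimulus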
KCNQ1 block – inhibitors of human KCNQ1 channel, primary screen, cell-based, thallium flux, high-throughput. Potassium voltage-gated channel subfamily KQT member 1 (Homo sapiens), P51787. CHO-K1 KCNQ1, FluxOR thallium flux fluorescence; active compounds read high. B-score at 10 µM. actives 1.3% (n = 310,000). AID 2642, 2010;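 active means compounds whose thallium flux B-score, printed positive for inhibition, exceeds three library SD while starting fluorescence stays within three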;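 further: channel opened by potassium depolarization with thallium stimulus after 20 min compound exposure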
KCNK9 inh – KCNK9 potassium channel inhibitors, primary screen, HEK293 cells, thallium flux; Potassium channel subfamily K member 9 (Homo sapiens), Q9NPC2; FluxOR thallium flux fluorescence; active compounds read low; B-score at 10 µM; actives 1.2% (n = 310,000); AID 488922, 2010;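 active means ratio B-score over 3 SD below the library mean, with starting fluorescence within 5 SD of its mean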;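 further: negative B-score means less thallium flux so channel inhibition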
Kir21 block – inhibitors of mouse Kir2.1 inward-rectifier potassium channel | actives 0.85% (n = 310,000) | HEK293-Kir2.1, FluxOR thallium flux fluorescence; active compounds read low | Inward rectifier potassium channel 2 (Mus musculus), P35561 | B-score at 10 µM;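 active means fluorescence ratio B-score at or below minus 3 SD of library scores, with starting-brightness B-score within 2 SD, cut at about -4.2 in these data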;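 further: channel flux triggered by added potassium and thallium sulfate stimulus; B-score of peak minus minimum fluorescence over baseline after thallium stimulus; more negative B-score means stronger Kir2.1 block with less thallium influx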
KCNK3 inh – human KCNK3 channel inhibitors, primary screen, CHO cells, FluxOR thallium flux, B-score; FluxOR fluorescence; active compounds read low; B-score at 10 µM; actives 0.84% (n = 340,000);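 active means B-score under library mean minus 4 SD, starting fluorescence ratio at most library mean plus 5 SD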;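 further: more negative B-score means stronger inhibition of thallium flux through KCNK3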
Large screens that a line does not name were inactive. Compounds with a hit are over-represented: about 3.8% of the library has one in this group of screens.

CCCN(CC1CC1)C(=S)Nc1ccc(Oc2ccccc2)cc1	none
Cc1onc(-c2ccccc2Cl)c1C(=O)NNC(=O)c1cccc(F)c1	none
CCCOc1cccc(-c2cc(C(=O)N/N=C/c3cccnc3)c3ccccc3n2)c1	KCNQ1 block 9
COCCn1c(-c2ccccc2)nc2ccccc21	none
Cc1cc([N+](=O)[O-])ccc1NC(=S)NC1CCCC1	none
CC(C)c1nnc(NC(=O)CCC(=O)Nc2ccc3cn[nH]c3c2)s1	none
CCn1cc(C(=O)OCC(=O)OC2CC(C)CCC2C(C)C)c(=O)c2ccc(C)nc21 (configuration not stated)	KCNK3 inh -11.1
COc1ccccc1C(N)=S	none
CC(C)(C)OC(=O)N[C@@H](CC(=O)OCc1ccccc1)C(=O)O	none
CC(Cc1cccs1)NC(=S)Nc1ccc(Cl)c(Cl)c1 (configuration not stated)	none
COc1ccccc1C(=O)NCC(=O)N/N=C/c1cc(Br)ccc1OCc1ccccc1	KCNK9 inh -7.6
CC(=O)c1ccc(NC(=S)Nc2cccc(S(=O)(=O)Nc3c(C)n(C)n(-c4ccccc4)c3=O)c2)cc1	none
Nn1c(SCc2ccccc2F)nnc1-c1ccncc1	none
Cc1ccc(NC(=O)C(C)OC(=O)Cc2c[nH]c3ccccc23)cc1 (configuration not stated)	Kir21 block -6.59
O=C(C=Cc1cccc(O)c1)c1ccccc1O	KCNK3 inh -9.89 (no result: hERG rescue, KCNQ1 act, KCNQ1 block, KCNK9 inh, Kir21 block)
CN(CC(=O)Nc1ccc(OC(F)(F)F)cc1)C1CCCCC1	none
CCOC(=O)C1=NN(C(=O)c2cccc(Br)c2)C(O)(C(C)(C)C)C1 (configuration not stated)	hERG rescue 51, KCNQ1 act 66 (no result: KCNK3 inh)
CN1CC(=O)N(CC(=O)Nc2ccc(Cl)c(C(F)(F)F)c2)C1=O	hERG rescue 4.6
Nn1c(Cc2cccc3ccccc23)nnc1SCCOc1ccc(F)cc1	KCNK9 inh -7.9
O=C(COC(=O)c1cccc(S(=O)(=O)N2CCOCC2)c1)NCCc1ccccc1	none
COc1ccc(Cl)cc1-c1n[nH]c(=S)n1Cc1ccccc1	Kir21 block -4.3
CCc1nc(SCC(=O)N2c3ccccc3CC2C)c2c(C)c(C)sc2n1 (configuration not stated)	KCNQ1 block 6
COc1cccc(-c2cccc(NC(=O)C3CCN(CC4CCOC4)CC3)c2)c1 (configuration not stated)	none
COCCn1c(=S)[nH]c2ncccc2c1=O	none
COc1ccccc1CNC(=O)c1nccnc1CO	none
CN(C)CCNC(=O)/C(=C/c1ccc(-c2cccc(Cl)c2)o1)NC(=O)c1ccccc1	Kir21 block -4.6
Cc1cccc(OCC(=O)N/N=C\c2cccn2C)c1C	none
COc1cccc(OC)c1C(=O)Nc1ccnn1C	none
COc1ccc(-c2noc3c2-c2nc(-c4ccccc4F)sc2CC3)cc1	none
Cc1cc2ncn(CS(C)(=O)=O)c2cc1C	none
Clc1ccc2nc(C3CCN(Cc4ccccc4)CC3)[nH]c2c1	Kir21 block -6.8
COc1ccc2oc(C(=O)N(Cc3ccco3)Cc3cccs3)c(C)c2c1	KCNQ1 block 9
CCOC(=O)c1c(CCl)nc2ccccc2c1-c1ccccc1	none
Cc1c(Cc2ccccc2)c(=O)oc2cc(O)cc(O)c12	Kir21 block -5.3
CN(C)/C=N/c1nc(-c2ccc3c(c2)OCO3)cs1	none
Cc1ccnc(N2C(=O)c3cccc4c([N+](=O)[O-])ccc(c34)C2=O)c1	KCNQ1 block 7
COc1ccc(-c2noc(CSc3ccccc3)n2)cc1OC	none
Cc1ccc(C)c(S(=O)(=O)NC(CCC(N)=O)C(=O)O)c1 (configuration not stated)	none
O=C(N/N=C\c1ccc(Cl)cc1)c1sccc1-n1cccc1	none
COc1ccc(/C=N/NC(=O)c2ccccc2)cc1CN1CCN(c2ccc(F)cc2)CC1	none
COc1ccc(/C=N/NC(=O)Nc2cccc3nsnc23)cc1OC	KCNK9 inh -6.6
O=[N+]([O-])c1ccc(CNc2cccc(Cl)c2)s1	KCNQ1 block 6
COC(=O)c1sc(NC(=O)COc2cccc3ccccc23)nc1C	hERG rescue 9.0
CCN(CC)S(=O)(=O)c1cccc(C(=O)N[C@H](C(=O)NNC(=O)c2ccccc2)C(C)C)c1	hERG rescue 7.9, KCNQ1 act 33
CCOC(=O)Cc1csc(NC(=O)CSc2cc(Cl)ccc2Cl)n1	none
CC(=O)n1cc(N(C(=O)CCl)c2ccc([N+](=O)[O-])cc2)c2ccccc21	KCNQ1 block 7
Cc1ccc(C(OCC(O)CNC(C)c2ccccc2)c2ccccc2)cc1 (configuration not stated)	Kir21 block -6.02
O=C(CN1c2cccc3cccc(c23)S1(=O)=O)Nc1ccccc1	none
COc1ccc(/C=N/NC(=O)c2nc(-c3ccccc3)cc(-c3ccccc3)n2)cc1	KCNQ1 block 10, KCNK9 inh -7.1
Cn1nnc(-c2ccc(OCc3ccccc3F)cc2)n1	none
O=C(CNC(=O)c1cccs1)N/N=C/c1ccco1	none
COc1ccc([N+](=O)[O-])c(S(=O)(=O)c2ccc(Cl)cc2)n1	Kir21 block -4.6
COc1ccc(S(=O)(=O)Nc2nc3ccccc3nc2Nc2ccc3c(c2)OCO3)cc1	none (no result: KCNK3 inh)
CCOc1ccccc1NC(=O)Cc1coc2cc(C)ccc12	Kir21 block -5
Cc1ccc(S(=O)(=O)N(CC2CO2)c2cccc([N+](=O)[O-])c2)cc1 (configuration not stated)	Kir21 block -4.9
O=C(c1ccc(Cn2cc(Cl)c([N+](=O)[O-])n2)cc1)N1CCN(Cc2ccccc2)CC1	none
CCOc1cc(/C=C2\N=C(SC)SC2=O)cc([N+](=O)[O-])c1OC(C)=O	KCNQ1 block 12
